ChEMBL document CHEMBL4118021, “Studies of TAK1-centered polypharmacology with novel covalent TAK1 inhibitors” (Bioorg Med Chem, 2017)
One block for each compound: values may come before it. Calls of active or inactive are those of the source. The rule behind the calls is not given here.

Tests used:
[1] = tested on: SW-620; assay: Antiproliferative activity against human SW620 cells harboring KRAS G12V mutant after 72 hrs by CellTiter-Glo assay; assay type: functional, cell-based; conditions: SW-620, 72 h
[2] = target: T1, Mitogen-activated protein kinase kinase kinase 7 (Homo sapiens) (UniProt O43318); assay: Inhibition of TAK1 in RA patient-derived synovial fibroblasts assessed as inhibition of IL-1alpha-induced cytokine secretion at 3 uM preincubated for 3 hrs followed by IL-1alpha stimulation measured after 18 hrs by sandwich immunoassay
T1 sequence (whole entry): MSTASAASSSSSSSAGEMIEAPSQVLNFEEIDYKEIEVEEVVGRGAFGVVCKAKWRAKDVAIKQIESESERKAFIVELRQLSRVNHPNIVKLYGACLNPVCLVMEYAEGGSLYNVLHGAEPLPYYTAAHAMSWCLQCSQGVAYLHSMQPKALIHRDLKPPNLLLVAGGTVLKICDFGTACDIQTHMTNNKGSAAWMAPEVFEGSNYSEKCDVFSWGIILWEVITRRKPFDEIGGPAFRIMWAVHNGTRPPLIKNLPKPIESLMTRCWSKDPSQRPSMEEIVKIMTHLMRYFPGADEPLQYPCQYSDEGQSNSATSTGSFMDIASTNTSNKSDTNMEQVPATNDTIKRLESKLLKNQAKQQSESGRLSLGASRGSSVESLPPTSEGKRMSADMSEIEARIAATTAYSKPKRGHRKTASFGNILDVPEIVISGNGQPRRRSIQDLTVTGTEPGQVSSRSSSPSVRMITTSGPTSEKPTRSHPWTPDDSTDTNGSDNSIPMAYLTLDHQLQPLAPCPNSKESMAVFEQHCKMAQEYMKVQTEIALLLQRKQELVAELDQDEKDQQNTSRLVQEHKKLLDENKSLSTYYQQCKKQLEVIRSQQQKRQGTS
How it was run: (§1)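 Primary RA synovial fibroblasts (donor RA2159) seeded 1000 cells/well and grown ~24 h at 37 °C, 5% CO2. Starved overnight in basal medium, then ~4 h in basal medium with 0.1% BSA. Two adjacent wells pooled per replicate, in biological duplicate. Supernatants diluted 1:3 and run on Luminex 27-plex/21-plex sandwich immunoassays for 48 analytes, with spiked-ligand and mock-supernatant background controls.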

[3] = Increase in secretion of basic-FGF in TNFalpha activated RA patient-derived synovial fibroblasts at 0.6 to 3 uM preincubated for 3 hrs followed by TNFalpha stimulation measured after 18 hrs by sandwich immunoassay; conditions: human
How it was run: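 Primary RA patient synovial fibroblasts (donor RA2159) were seeded at 1000 cells/well, grown about 24 h, then starved overnight and again about 4 h in basal medium with 0.1% BSA. Cells were pre-incubated 3 h with inhibitor (0.6 or 3 μM) or DMSO, then stimulated 18 h with 10 ng/mL TNFα. Paired wells were pooled, in biological duplicate. Pooled supernatants were diluted 1:3 and read on Luminex bead sandwich immunoassays, with mock-medium background and spiked-ligand controls.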

[4] = tested on: SK-CO-1; assay: Antiproliferative activity against human SKCO1 cells harboring KRAS G12V mutant after 72 hrs by CellTiter-Glo assay; assay type: functional, cell-based; conditions: SK-CO-1, 72 h
[5] = Antiproliferative activity against human SW156 cells harboring wild type KRAS after 72 hrs by CellTiter-Glo assay; assay type: functional, cell-based
[6] = tested on: ASPC1; assay: Antiproliferative activity against human AsPC1 cells harboring KRAS G12D mutant after 72 hrs by CellTiter-Glo assay; assay type: functional, cell-based; conditions: ASPC1, 72 h
[7] = tested on: BaF3; assay: Antiproliferative activity against mouse BA/F3 cells after 72 hrs by CellTiter-Glo assay; assay type: cell-based; conditions: BaF3, 72 h
[8] = Antiproliferative activity against human URMC6 cells harboring wild type KRAS after 72 hrs by CellTiter-Glo assay; assay type: functional, cell-based
[9] = target: Receptor-type tyrosine-protein kinase FLT3 (Homo sapiens, UniProt P36888); assay: Inhibition of FLT3 (unknown origin)
[10] = tested on: BaF3; assay: Antiproliferative activity against mouse BA/F3 cells harboring KRAS G12D mutant after 72 hrs by CellTiter-Glo assay; assay type: functional, cell-based; conditions: BaF3, 72 h
[11] = target: T1, Mitogen-activated protein kinase kinase kinase 7 (Homo sapiens); assay: Inhibition of TAK1 in RA patient-derived synovial fibroblasts assessed as inhibition of poly(I:C)-induced cytokine secretion at 3 uM preincubated for 3 hrs followed by poly(I:C) stimulation measured after 18 hrs by sandwich immunoassay; how it was run: as §1
[12] = tested on: NALM-6; assay: Antiproliferative activity against human NALM6 cells harboring NARS A146T mutant at […] to […] nM after 72 hrs by CellTiter-Glo assay; assay type: functional, cell-based
[13] = tested on: U-937; assay: Antiproliferative activity against human U937 cells at […] to […] nM after 72 hrs by CellTiter-Glo assay; assay type: functional, cell-based
[14] = tested on: BaF3; assay: Antiproliferative activity against mouse BA/F3 cells harboring KRAS G12D mutant after 72 hrs in presence of IL-3 by CellTiter-Glo assay; assay type: functional, cell-based; conditions: BaF3, 72 h
[15] = target: T2, Mitogen-activated protein kinase kinase kinase 7 (Homo sapiens, UniProt O43318); assay: Inhibition of TAK1 (unknown origin) by LanthaScreen assay
T2 sequence (O43318 whole entry): T1 sequence (whole entry)

[16] = tested on: NCI-H23; assay: Antiproliferative activity against human NCI-H23 cells harboring KRAS G12C mutant after 72 hrs by CellTiter-Glo assay; assay type: functional, cell-based
How it was run: (§2)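 NCI-H23 or NCI-H358 cells seeded at 2000 cells/well and grown 48 h before drug. Varying doses were added and cells incubated 72 h. Viability was read as CellTiter-Glo luminescence, and growth-inhibition IC50 was calculated from dose-response curves.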

[17] = tested on: PANC-1; assay: Antiproliferative activity against human PANC1 cells harboring KRAS G12D mutant after 72 hrs by CellTiter-Glo assay; assay type: functional, cell-based; conditions: PANC-1, 72 h
[18] = tested on: MOLM-14; assay: Antiproliferative activity against human MOLM14 cells harboring FLT3-ITD mutant at […] to […] nM after 72 hrs by CellTiter-Glo assay; assay type: functional, cell-based
[19] = tested on: BaF3; assay: Antiproliferative activity against mouse BA/F3 cells harboring NRAS G12D mutant after 72 hrs in presence of IL-3 by CellTiter-Glo assay; assay type: functional, cell-based; conditions: BaF3, 72 h
How it was run: (§3)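 Ba/F3 parental or RAS-transformed cells were seeded at 1000 viable cells/well, without or with IL-3 as the line states, at 37 °C and 5% CO2. After 4 h, nine four-fold serial dilutions were added in triplicate (final 0.5–30,000 nM, 0.3% DMSO). DMSO wells served as 100% viability.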

[20] = tested on: HEL; assay: Antiproliferative activity against human HEL cells at […] to […] nM after 72 hrs by CellTiter-Glo assay; assay type: functional, cell-based
[21] = target: T1, Mitogen-activated protein kinase kinase kinase 7 (Homo sapiens); assay: Inhibition of TAK1 in RA patient-derived synovial fibroblasts assessed as inhibition of TNFalpha-induced cytokine secretion at 3 uM preincubated for 3 hrs followed by TNFalpha stimulation measured after 18 hrs by sandwich immunoassay; how it was run: as §1
[22] = target: T1, Mitogen-activated protein kinase kinase kinase 7 (Homo sapiens); assay: Inhibition of biotin-labeled N-(2-(2-(2-(2-(4-(4-((4-((2-Acrylamidophenyl)amino)-5-chloropyrimidin-2-yl)amino)phenyl)piperazin-1-yl)ethoxy)ethoxy)ethoxy)ethyl)-5-((3aS,4S,6aR)-2-oxohexahydro-1H-thieno[3,4-d]imidazol-4-yl)pentanamide probe binding to TAK1 in human NCI-H358 cells at 10 uM after 6 hrs by immunoblot based competitive pull down assay; assay type: cell-based
How it was run: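 H358 cells given 1 or 10 μM compound for 6 h, medium removed, cells rinsed twice with cold PBS and lysed in MPER buffer. Lysates incubated overnight at 4 °C with 1 μM biotinylated covalent probe, captured on streptavidin beads, and TAK1 recovery assessed by immunoblotting with anti-TAK1 antibody.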

[23] = tested on: BaF3; assay: Antiproliferative activity against mouse BA/F3 cells harboring NRAS G12D mutant after 72 hrs by CellTiter-Glo assay; assay type: functional, cell-based; conditions: BaF3, 72 h; how it was run: as §3
[24] = tested on: NCI-H358; assay: Antiproliferative activity against human NCI-H358 cells harboring KRAS G12C mutant after 72 hrs by CellTiter-Glo assay; assay type: functional, cell-based; how it was run: as §2
[25] = tested on: NCI-H358; assay: Antiproliferative activity against human NCI-H358 cells harboring KRAS G12C mutant at; assay type: functional, cell-based
[26] = tested on: NCI-H23; assay: Antiproliferative activity against human NCI-H23 cells harboring KRAS G12C mutant at; assay type: functional, cell-based

Chain of Receptor-type tyrosine-protein kinase FLT3 (P36888 whole entry): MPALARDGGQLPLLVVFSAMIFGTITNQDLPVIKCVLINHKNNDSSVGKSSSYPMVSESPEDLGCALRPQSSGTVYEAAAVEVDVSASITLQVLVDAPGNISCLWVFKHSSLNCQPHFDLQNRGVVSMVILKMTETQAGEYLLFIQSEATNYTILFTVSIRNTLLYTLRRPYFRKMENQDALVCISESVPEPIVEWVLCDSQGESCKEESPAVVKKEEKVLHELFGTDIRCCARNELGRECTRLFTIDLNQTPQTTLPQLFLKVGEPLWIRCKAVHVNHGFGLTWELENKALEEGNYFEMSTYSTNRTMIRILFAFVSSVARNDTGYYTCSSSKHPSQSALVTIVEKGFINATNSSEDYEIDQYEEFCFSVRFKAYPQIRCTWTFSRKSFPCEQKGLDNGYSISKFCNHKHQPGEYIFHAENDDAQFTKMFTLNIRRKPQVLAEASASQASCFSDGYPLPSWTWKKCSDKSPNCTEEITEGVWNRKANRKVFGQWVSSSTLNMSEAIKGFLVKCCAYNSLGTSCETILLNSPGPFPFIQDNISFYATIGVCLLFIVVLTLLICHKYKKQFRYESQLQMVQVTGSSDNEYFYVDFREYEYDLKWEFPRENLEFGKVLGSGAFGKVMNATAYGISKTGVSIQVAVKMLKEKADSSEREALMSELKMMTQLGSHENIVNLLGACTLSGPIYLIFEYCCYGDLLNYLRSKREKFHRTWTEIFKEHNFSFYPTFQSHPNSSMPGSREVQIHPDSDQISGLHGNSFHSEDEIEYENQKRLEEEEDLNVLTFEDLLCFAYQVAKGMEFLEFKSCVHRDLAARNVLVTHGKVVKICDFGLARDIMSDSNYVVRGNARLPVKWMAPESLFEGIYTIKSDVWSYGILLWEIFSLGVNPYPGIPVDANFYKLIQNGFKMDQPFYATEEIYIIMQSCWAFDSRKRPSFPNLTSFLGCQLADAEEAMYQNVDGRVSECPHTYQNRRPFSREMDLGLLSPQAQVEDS

IC50 [1]: 767 nM | inhibition [2]: Active | IC50 [4]: 294 nM | IC50 [6]: 1850 nM | IC50 [7]: 274 nM | IC50 [9]: 0.63 nM | IC50 [10]: 28 nM | inhibition [11]: Active | IC50 [14]: 93 nM | IC50 [15]: 5.1 nM | IC50 [17]: 1260 nM | IC50 [19]: 61 nM | inhibition [21]: Active | inhibition [22]: Active | IC50 [23]: 10 nM
SMILES: C=CC(=O)Nc1ccccc1Oc1nc(Nc2ccc(N3CCN(C)CC3)cc2)ncc1Cl
Activity [3]: Toxic | IC50 [5]: 2880 nM | IC50 [8]: 524 nM | Activity [12]: inactive | Activity [13]: Active | Activity [16]: Active | Activity [18]: Active | Activity [20]: inactive | Activity [24]: Active

SMILES: N#CC[C@H](C1CCCC1)n1cc(-c2ncnc3[nH]ccc23)cn1
Activity [25]: Active | Activity [26]: Active
